S100A4 inh HTS: S100A4-myosin IIA interaction inhibition. P26447. S100A4/TAMRA-MyoIIA peptide fluorescence polarization. inhibition, % at 10.7 µM. hit rate 0.14% among 360,000. AID 652163;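 active = mean inhibition of at least 70% across replicates, with every replicate also reaching that level; inconclusive = mean inhibition reaches 70% but some replicates fall short; inactive = mean inhibition below 70%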
Target sequence (P26447 whole entry, looked up): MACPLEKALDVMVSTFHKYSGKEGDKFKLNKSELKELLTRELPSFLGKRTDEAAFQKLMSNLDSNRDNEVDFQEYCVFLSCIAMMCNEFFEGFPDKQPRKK
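incubation = readout 5 min after mixing, signal stable up to 60 min | system = S100A4 monomer protein | buffer or medium = HEPES pH 7.2 with CaCl2, KCl, NaCl, DTT, Triton | benchmarks = neutral control DMSO, positive control TFP | also added = fluorescent myosin IIA peptide, 5 nM | compound dosing = one concentration per compound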
SR-BI HDL uptake: mouse SR-BI HDL lipid transfer inhibition. AID 488896. ldlA[mSR-BI] CHO cells, DiI-HDL uptake fluorescence, 3 h. hit rate 0.96% among 320,000. inhibition, % at 12.5 µM. Q61009;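 active = mean replicate inhibition of at least 70% and a set share of replicates each scoring 70 or more; inconclusive = meets just one of the two criteria; inactive = fails both criteria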;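 note: 0% = median of neutral control wells and 100% = median of positive control wells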
Target sequence (Q61009 whole entry, looked up): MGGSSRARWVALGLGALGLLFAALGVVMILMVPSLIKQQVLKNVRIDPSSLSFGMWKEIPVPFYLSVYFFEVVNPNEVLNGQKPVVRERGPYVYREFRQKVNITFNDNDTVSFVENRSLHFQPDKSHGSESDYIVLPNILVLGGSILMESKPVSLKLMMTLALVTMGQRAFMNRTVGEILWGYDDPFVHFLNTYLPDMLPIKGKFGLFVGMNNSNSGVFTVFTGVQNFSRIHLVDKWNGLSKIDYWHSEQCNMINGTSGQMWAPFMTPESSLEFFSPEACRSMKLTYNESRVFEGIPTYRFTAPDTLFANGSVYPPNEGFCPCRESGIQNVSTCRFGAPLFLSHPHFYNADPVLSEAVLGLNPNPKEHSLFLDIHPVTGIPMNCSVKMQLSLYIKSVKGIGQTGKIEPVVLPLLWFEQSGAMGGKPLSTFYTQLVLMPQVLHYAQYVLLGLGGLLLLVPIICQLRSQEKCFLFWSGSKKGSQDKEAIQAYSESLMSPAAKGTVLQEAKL
SR-BI uptake up: SR-BI HDL lipid transfer activation; CHO ldlA[mSR-BI] cells, DiI-HDL uptake fluorescence, 3 h; 100 = double the neutral-control signal; activation, % at 12.5 µM; hit rate 0.096% among 320,000; AID 504775;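 active = mean replicate activation of at least 60% and every replicate at or above 60%; inconclusive = mean or all-replicate condition met, but not both; inactive = mean below 60% and not all replicates reaching 60%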;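 note: 0% = median plate neutral-control signal and 100% = twice that signal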
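Material – SR-BI-overexpressing, LDLR-lacking CHO cells · Medium – BSA-supplemented, HEPES-buffered Ham's F12, pH 7.4 · Doses – single concentration · Times – compound with DiI-HDL co-incubation, 3 h at 37 °C · Measured by – bottom-read fluorescence, 550/595 nm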
dFosB act-1: activators of mouse delta FosB homodimer; P13346; purified delta FosB, TAMRA-CDK5 oligo fluorescence polarization; percent of positive-control signal above neutral wells; activation, % at 25 µM; hit rate 0.99% among 340,000;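 active = mean activation above about 17%, with every replicate also reaching it, limit read from the data, passing the limit was not always enough; inconclusive = only one of the two conditions met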
RAD54 inh: inhibitors of human RAD54 branch migration; Q92698; RAD54 Holliday junction branch migration, FAM/BHQ fluorescence; inhibition, % at 10.4 µM; hit rate 0.14% among 360,000; AID 602329;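 active = mean normalized replicate activity at least 40 and at least half of replicates scoring 40 or more; inconclusive = only one of the two criteria met; inactive = mean below 40 and under half of replicates reaching 40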;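 note: 0% = median of neutral control wells and 100% = median of positive control wells; inhibitors cause a drop in the FAM fluorescence signal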
PvdQ acylase: P. aeruginosa PvdQ acylase inhibition; purified PvdQ acylase, fluorescence plate reader; inhibition, % at 10 µM; hit rate 0.063% among 340,000; in the data active = inhibition above about 30%, passing the limit was not always enough; inconclusive = no clear call, values can overlap the other calls;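 note: 0% = vehicle neutral wells and 100% = reference inhibitor wells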
dFosB act-2: activators of mouse delta FosB homodimer DNA binding; purified delta FosB, TAMRA-CDK5 oligo fluorescence polarization; normalised: neutral wells 0, positive control 100; 2,400 tested, under 10 active; shares compounds with dFosB act-1; activation, % at 24.9 µM;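 active = highest replicate activation at or above 34% and every replicate reaching that threshold; inconclusive = meets only one of the two criteria; inactive = meets neither criterion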;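 note: higher polarization means more probe DNA bound by delta FosB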
Starred values were filed as active, the others as inactive; ? = inconclusive; / = no result given. Shown are actives, neighbours in structure and some others; about 1.6% of the full set was active somewhere.

SMILES	S100A4 inh HTS	SR-BI HDL uptake	SR-BI uptake up	dFosB act-1	RAD54 inh	PvdQ acylase	dFosB act-2
COc1ccc(Cl)cc1NC(=O)c1nnn(CC(=O)Nc2cc(C)cc(C)c2)c1N	-6	12	-12	103*	-10	-13	1
COc1ccc(C(=O)Nc2cccc(-c3cc4ccccc4oc3=O)c2)cc1[N+](=O)[O-]	/	?	-71	52*	/	6	5
Cc1csc(NC(=O)CSc2nsc(SCC(=O)Nc3nc(C)cs3)c2C#N)n1	/	50	-50	25*	2	15	3
Cc1ccc(NC(=O)Cn2nnc(C(=O)NCc3cccs3)c2N)c(C)c1	1	-10	10	13	2	6	/
Cc1cc2oc(C(=O)Nc3nonc3C)c(C)c2cc1Cl	-5	-21	21	46*	-4	-8	2
COc1ccc(-c2[nH]c(-c3ccc4c(c3)OCO4)nc2-c2ccccc2)cc1	/	63	-63	7	-4	-17	/
CN1/C(=C\C(=O)CSc2nnc(NCc3ccccc3)s2)C(C)(C)c2ccccc21	/	9	-9	23*	-4	-15	5
Cc1cc(NC(=O)CSc2nnc(Nc3ccccc3C)s2)no1	1	-13	13	62*	/	-9	0
CCOC(=O)/C(C#N)=C/c1ccc(OC)c(OC)c1	/	-2	2	-9	-7	-11	/
O=C(N[C@@H]1CC[C@H](CC(=O)N2CCC(Cc3ccccc3)CC2)O[C@H]1CO)c1cnccn1	-1	/	/	/	-2	/	/
COc1ccc(Nc2nc(NCCCN3CCOCC3)nc(N)c2[N+](=O)[O-])cc1	3	4	-4	9	/	4	/
CC(=O)c1cc(-c2ccccc2)n(CC(=O)NC2CCCC2)c1C	/	16	-17	-6	-4	-18	/
COc1ccccc1CNC(=O)/C=C/c1cc2c(cc1Br)OCO2	/	13	-13	45*	8	-11	-3
O=C(Cn1cnc2sc3c(c2c1=O)CCCC3)NCC(=O)Nc1c(F)cccc1F	2	-7	7	32*	3	-11	0
CN(C)c1ccc2nc3ccc(=O)cc-3sc2c1	39	/	/	/	-4	/	/
C[C@@H]1CCCCO[C@@H](CN(C)Cc2ccc3c(c2)OCO3)[C@H](C)CN([C@H](C)CO)C(=O)c2cc(NS(=O)(=O)c3ccc(Cl)cc3)ccc2O1	-3	/	/	/	2	/	/
CC1CC(C)CN(S(=O)(=O)c2ccc3c(c2)oc(=O)n3CC(=O)N(C)Cc2ccccc2)C1 (stereo unspecified)	2	-2	2	47*	-10	-12	0
CC(=O)c1cccc(NC(=O)CC2S/C(=N/N=C/c3ccccc3)NC2=O)c1 (stereo unspecified)	/	13	-13	49*	/	-7	3
COc1ccc2c3c([nH]c2c1)[C@@H](CO)N(C(=O)NC(C)C)CC31CN(Cc2ccccc2)C1	24	/	/	/	/	/	/
O=C(c1cc(-c2ccc(Cl)c(Cl)c2)on1)N1CCOCC1	13	-20	20	50*	-3	-7	0
COc1ccc(S(=O)(=O)Nc2ccc3c(c2)C(=O)N([C@@H](C)CO)C[C@H](C)[C@@H](CN(C)C(=O)C2CCCCC2)OCCCC[C@H](C)O3)cc1	-20	/	/	/	-4	/	/
O=C(NCCOc1ccccc1)c1cccc2c1C(=O)c1ccc(Cl)cc1S2(=O)=O	2	3	-3	1	0	9	/
C[C@H]1CN([C@@H](C)CO)C(=O)c2c(c3ccccc3n2C)-c2ccccc2CO[C@H]1CN(C)CC1CC1	2	/	/	/	11	/	/
CN(C)CC#Cc1cccc(-c2nc(C(=O)NCCCN3CCOCC3)cc3c2[C@H](CCO)N(S(=O)C(C)(C)C)C3)c1 (stereo partly specified)	/	/	/	/	33	/	/
COc1ccc(NC(=O)N(C)C[C@H]2OCCCC[C@H](C)Oc3ccc(NC(=O)Nc4c(C)noc4C)cc3C(=O)N([C@@H](C)CO)C[C@@H]2C)cc1	2	/	/	/	-1	/	/
SMILES	S100A4 inh HTS	SR-BI HDL uptake	SR-BI uptake up	dFosB act-1	RAD54 inh	PvdQ acylase	dFosB act-2
C[C@H](CO)N1C[C@H](C)[C@@H](CN(C)C(=O)Nc2ccc(F)cc2)Oc2ccc(NC(=O)C3CC3)cc2C1=O	34	/	/	/	1	/	/
Cc1ccc(C(=O)c2oc3ccccc3c2NC(=O)c2cc(-c3ccccc3O)n[nH]2)cc1	/	53	-53	31*	/	-10	-5
Cc1cccc(NC(=O)Nc2ccc(C)cc2Br)c1	/	53	-53	20*	-12	-14	5
COC(=O)C1=C(C)NC(=O)NC1c1ccc(OC)c(OC)c1 (stereo unspecified)	2	/	/	/	-4	/	/
NS(=O)(=O)c1ccc(NC(=O)c2ccc(CSc3ccccc3)o2)cc1	-5	15	-15	34*	-17	-25	-8
O=C(NC1CCCC1)[C@H]1[C@H](CO)[C@H]2Cn3c(ccc(-c4ccccc4)c3=O)[C@@H]1N2CC1CC1	1	/	/	/	/	/	/
O=C(c1ccccc1F)N1CC[C@H]2[C@H](CO)Nc3ccc(-c4ccc(F)cc4)cc3[C@H]21	48	/	/	/	0	/	/
Cc1ccc(-n2c(=O)c3sccc3n(CC(=O)NCc3ccco3)c2=O)cc1	/	11	-11	-5	-8	1	/
O=C1Nc2ccccc2O/C1=C\c1c(F)cccc1Cl	2	10	-10	25*	-5	5	1
C[C@H]1CN([C@@H](C)CO)C(=O)c2cc(NC(=O)NC3CCCCC3)ccc2O[C@H]1CN(C)C(=O)Nc1ccccc1	-3	/	/	/	-8	/	/
Cc1ccc(NC(=O)Cn2nnc(-c3ccccc3NC(=O)c3cccs3)n2)cc1	/	12	-12	48*	7	-7	6
Cc1ccc(NC(=O)Cn2cnc3c(nnn3Cc3ccc(F)cc3)c2=O)cc1	2	-25	25	23*	/	-1	1
CCCNC(=O)Nc1ccc2c(c1)OC[C@@H](C)N(Cc1cccnc1)C[C@H](C)[C@@H](OC)CN(C)C2=O	4	/	/	/	0	/	/
C[C@@H]1CN([C@@H](C)CO)C(=O)c2cccc(NC(=O)Nc3cccc4ccccc34)c2O[C@@H]1CN(C)Cc1ccc(C(=O)Nc2ccccc2N)cc1	-18	/	/	/	/	/	/
COc1ccc(OC)c(NC(=O)c2cc(-c3ccc(C)cc3O)n[nH]2)c1	/	66	-66	2	-15	-12	/

High-throughput results: PubChem BioAssay, Broad Institute
